Screens as filed in PubChem BioAssay.
XBP1 UPR activ = activators of adaptive arm of unfolded protein response (XBP1); AID 463104; 0.33% of 330,000 active; activation, % at 20 µM; CHO-XBP1 luciferase reporter, IRE1-XBP1 UPR activation, luminescence; percent of tunicamycin response, DMSO as zero;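 active = versus positive control, 20 µM dose yields 30% or more activation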;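 also: 100% = tunicamycin at 10 µg/mL and 0% = DMSO only wells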
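Material: IRE1-XBP1 luciferase reporter CHO line / Quantity: one thousand reporter cells per well / Buffer or medium: F12 with 10% serum / Compound: 20 µM single concentration, DMSO 1% / Times: 6 h treatment, 37 °C / Detection: Steady-Glo luciferase glow luminescence, 10 min after reagent addition / Benchmarks: tunicamycin high, DMSO low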
CHOP inhibitor = CHOP inhibition in unfolded protein response | AID 2732 | inhibition, % at 10 µM | 3.8% of 220,000 active | CHO-K1 CHOP-promoter luciferase, tunicamycin-induced, 15-18 h;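 active = compounds that reduced the stress-induced luciferase reporter signal by more than about 70% of percent inhibition, limit read from the data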;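 also: 0% = tunicamycin plus vehicle and 100% = wells without tunicamycin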
B2AR ag = agonists of human beta-2 adrenergic receptor inducing internalization | 0.43% of 340,000 active | AID 504454 | response, % (concentration not given with the values) | Am2.2-beta2AR cells, FAP receptor internalization, flow cytometry | P07550;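 active = response above a set limit, near 3 SD of response in nonfluorescent compounds, cut at about 42% in these data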
VLA-4 inh = inhibition in a human VLA-4 binding assay; P13612; VLA-4 expressing cells, ligand binding flow cytometry; inhibition, % (about 7 µM as worked out from the volumes in the protocol); 0.2% of 330,000 active; AID 2557; in the data active = inhibition above about 50%
Target sequence (P13612 whole entry, looked up): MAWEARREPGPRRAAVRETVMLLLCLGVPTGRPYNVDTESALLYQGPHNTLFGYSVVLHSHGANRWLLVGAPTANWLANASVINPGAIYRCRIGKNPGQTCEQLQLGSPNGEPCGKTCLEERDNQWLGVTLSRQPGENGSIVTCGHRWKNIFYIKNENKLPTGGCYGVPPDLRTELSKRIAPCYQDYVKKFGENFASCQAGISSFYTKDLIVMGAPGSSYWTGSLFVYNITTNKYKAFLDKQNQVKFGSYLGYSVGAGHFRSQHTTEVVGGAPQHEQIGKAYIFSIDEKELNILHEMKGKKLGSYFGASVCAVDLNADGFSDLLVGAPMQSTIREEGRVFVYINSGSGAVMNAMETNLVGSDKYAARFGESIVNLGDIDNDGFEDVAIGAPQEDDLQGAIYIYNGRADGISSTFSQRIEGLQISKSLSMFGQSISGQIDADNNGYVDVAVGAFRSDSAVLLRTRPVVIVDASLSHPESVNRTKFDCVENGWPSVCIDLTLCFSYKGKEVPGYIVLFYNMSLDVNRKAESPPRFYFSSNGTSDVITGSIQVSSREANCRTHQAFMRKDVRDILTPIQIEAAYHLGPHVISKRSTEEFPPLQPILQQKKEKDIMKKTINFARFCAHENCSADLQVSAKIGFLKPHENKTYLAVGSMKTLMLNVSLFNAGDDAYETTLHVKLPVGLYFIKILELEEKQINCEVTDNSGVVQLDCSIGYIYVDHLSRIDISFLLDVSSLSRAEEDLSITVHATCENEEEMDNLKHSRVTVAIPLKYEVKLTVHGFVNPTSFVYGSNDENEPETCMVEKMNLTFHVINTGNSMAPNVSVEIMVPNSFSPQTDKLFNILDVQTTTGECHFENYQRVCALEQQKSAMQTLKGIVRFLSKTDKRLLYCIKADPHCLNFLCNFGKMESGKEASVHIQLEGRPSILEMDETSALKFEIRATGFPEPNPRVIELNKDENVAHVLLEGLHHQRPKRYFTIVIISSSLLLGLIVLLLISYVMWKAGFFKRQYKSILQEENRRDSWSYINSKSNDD
CHOP UPR activ = activators of apoptotic arm of unfolded protein response (CHOP) | 0.34% of 330,000 active | CHO-CHOP luciferase reporter, UPR activation, luminescence; percent of tunicamycin response over DMSO baseline | AID 449763 | activation, % at 10 µM;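 active = at 10 µM dose, activation of 40% or more, normalized to positive control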;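 also: 100% = tunicamycin at 10 µg/mL and 0% = DMSO alone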
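Evaluation: % reporter activation, DMSO baseline versus tunicamycin full activation; System: CHO-CHOP luciferase reporter cell line; Input: 500 cells/well; Incubation: 6 h compound treatment, 37 °C; Measured by: Steady-Glo luciferase luminescence; Dosing: one dose, 10 µM in 0.5% DMSO; Buffer or medium: F12 medium, 10% FBS; Benchmarks: positive tunicamycin 10 µg/mL, negative DMSO alone.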
Starred values were filed as active, the others as inactive. The entries come from a sample that favours hits as a whole.

What do the screens show for `Cn1cc(C(=O)CCl)c2ccccc21`?
CHOP inhibitor: 88*; B2AR ag: 12

How did O=C(CN1C(=O)c2cccc3cccc(c23)C1=O)N1CCN(c2ccccn2)CC1 do in these assays?
XBP1 UPR activ: 19; CHOP inhibitor: 23; B2AR ag: 8; VLA-4 inh: 9; CHOP UPR activ: 5

Results for CSc1cccc(NC(=O)CNS(=O)(=O)c2ccccc2)c1 ?
XBP1 UPR activ: -6; B2AR ag: -2; VLA-4 inh: 11; CHOP UPR activ: 2

What do the screens show for `COc1ccc(/C=C(/C(=O)Nc2ccccc2C(=O)N2CCCC2)c2ccccc2)cc1`?
XBP1 UPR activ: -1; CHOP inhibitor: 7; B2AR ag: 8; VLA-4 inh: 9; CHOP UPR activ: 0

What do the screens show for `CCOc1ccc(N(C)C(=O)CCc2nnc3ccc(NCc4ccco4)nn23)cc1`?
XBP1 UPR activ: -6; B2AR ag: 16; VLA-4 inh: 3; CHOP UPR activ: -2

How did COc1ccc(C(=O)NCC(=O)OCc2c(Cl)cccc2Cl)cc1OC do in these assays?
XBP1 UPR activ: 0; B2AR ag: -1; CHOP UPR activ: 2

What do the screens show for `CCNC(=S)N/N=C/c1ccc(OCCOc2ccccc2C)cc1`?
XBP1 UPR activ: 3; CHOP inhibitor: 85*; B2AR ag: 4; VLA-4 inh: 7; CHOP UPR activ: -2

Results for Cc1ccc(S(=O)(=O)/N=C2\C=C(NS(=O)(=O)c3ccccc3)C(=O)c3ccccc32)c(C)c1 ?
B2AR ag: 5

Results for CC(=O)c1cccc(S(=O)(=O)N2CCN(CCOc3ccccc3)CC2)c1 ?
XBP1 UPR activ: 4; B2AR ag: -1; VLA-4 inh: 3; CHOP UPR activ: -1

How did CC1=NN=C(c2ccccc2)C(c2c[nH]c3ccccc23)N1O (centres undefined) do in these assays?
XBP1 UPR activ: -1; CHOP inhibitor: -29; B2AR ag: 3; VLA-4 inh: 10; CHOP UPR activ: 2

How did COC(=O)c1cc(=O)n(Cc2ccc(OC)c(OC)c2)c(=Nc2ccc(F)cc2)s1 do in these assays?
XBP1 UPR activ: 12; CHOP inhibitor: 31; B2AR ag: 72*; VLA-4 inh: -7; CHOP UPR activ: 22

Results for CCNC(=O)NC(=O)CSc1ccc(S(=O)(=O)N2CCOCC2)cn1 ?
XBP1 UPR activ: -1; B2AR ag: -3; VLA-4 inh: -6; CHOP UPR activ: 0

What do the screens show for `Cc1ccc(S(=O)(=O)c2c(C)nn(C(C)(C)C)c2OC(=O)C2CCCC2)cc1`?
XBP1 UPR activ: -1; CHOP inhibitor: 77*; B2AR ag: 11; VLA-4 inh: -2; CHOP UPR activ: 0

What do the screens show for `COCCNC(=O)Cn1nc(-c2ccccc2C)ccc1=O`?
XBP1 UPR activ: -1; B2AR ag: -4; VLA-4 inh: -1; CHOP UPR activ: 4

Results for Cc1ccc(NC(=O)Nc2ccc(F)c(Cl)c2)cc1 ?
XBP1 UPR activ: 0; CHOP inhibitor: 7; B2AR ag: -2; VLA-4 inh: 4; CHOP UPR activ: 5

Results for O=C(Cc1coc2ccc3ccccc3c12)Nc1nnc(C2CC2)s1 ?
XBP1 UPR activ: -2; CHOP inhibitor: 10; B2AR ag: 0; VLA-4 inh: 1; CHOP UPR activ: -1

What do the screens show for `O=C(COC(=O)c1cc(=O)[nH]c2ccccc12)c1ccc(Br)cc1`?
XBP1 UPR activ: -2; CHOP inhibitor: 72*; B2AR ag: -3; VLA-4 inh: -1; CHOP UPR activ: 3

What do the screens show for `C=CCn1c(=NC(=O)c2ccc(S(=O)(=O)N3CCc4ccccc4C3)cc2)sc2cc(S(N)(=O)=O)ccc21`?
XBP1 UPR activ: -2; CHOP inhibitor: 77*; B2AR ag: 5; VLA-4 inh: 8; CHOP UPR activ: 3

How did O=C(Nc1cccnc1)/C(N=Nc1c(Cl)cccc1Cl)=C(\O)c1ccccc1 do in these assays?
XBP1 UPR activ: 3; CHOP inhibitor: 12; B2AR ag: -4; VLA-4 inh: 6; CHOP UPR activ: 0

Results for CCN1CCN(CCNC(=O)c2ccc(/C=C3\Sc4ccccc4N(Cc4ccccc4F)C3=O)cc2)CC1 ?
XBP1 UPR activ: 7; CHOP inhibitor: 23; B2AR ag: 55*; VLA-4 inh: 3; CHOP UPR activ: 1

What do the screens show for `O=C(CNc1ccccc1)N/N=C/c1cn(-c2ccccc2)nc1-c1ccccc1`?
XBP1 UPR activ: 0; CHOP inhibitor: 96*; B2AR ag: -18; VLA-4 inh: 6; CHOP UPR activ: 7

Results for Cn1cc(SCC(=O)Nc2nc3ccccc3s2)c2ccccc21 ?
XBP1 UPR activ: 2; CHOP inhibitor: 71*; B2AR ag: 15; VLA-4 inh: 2; CHOP UPR activ: -3

What do the screens show for `CCn1c(SCC(=O)c2ccc3c(c2)Cc2ccccc2-3)nnc1-c1ccc(N)cc1`?
XBP1 UPR activ: -3; CHOP inhibitor: 85*; B2AR ag: -2; VLA-4 inh: 4; CHOP UPR activ: -2

How did CS(=O)(=O)N(CC(=O)N/N=C/c1cccc2c1OCCO2)c1ccccc1Br do in these assays?
XBP1 UPR activ: -4; CHOP inhibitor: 16; B2AR ag: -5; VLA-4 inh: 10; CHOP UPR activ: -1

How did CC(C)(C)c1ccc(S(=O)(=O)/C=C/C#N)cc1 do in these assays?
CHOP inhibitor: 3

Results for O=c1oc2c(CN3CCN(CCO)CC3)c(O)ccc2cc1-c1ccccn1 ?
XBP1 UPR activ: 3; CHOP inhibitor: -3; B2AR ag: 43*; VLA-4 inh: 27; CHOP UPR activ: -1

What do the screens show for `O=C(Nc1ccncc1)Nc1cccc(Cl)c1Cl`?
XBP1 UPR activ: 5; B2AR ag: -3; VLA-4 inh: 0; CHOP UPR activ: 2

How did Cc1ccc(Sc2nnc(-c3ccccc3)cc2C#N)cc1 do in these assays?
XBP1 UPR activ: 10; CHOP inhibitor: 52; B2AR ag: 4; VLA-4 inh: 6; CHOP UPR activ: 1

Results for COc1cc(NC(=O)c2ccco2)ccc1NC(=O)C(C)C ?
XBP1 UPR activ: 2; CHOP inhibitor: 80*; B2AR ag: -12; VLA-4 inh: 4; CHOP UPR activ: -2

Results for C/C(=N\NC(=O)c1ccc([N+](=O)[O-])cc1Cl)c1ccccc1 ?
XBP1 UPR activ: 6; CHOP inhibitor: 83*; B2AR ag: 0; VLA-4 inh: 2; CHOP UPR activ: 4

Results for COc1ccc(Cn2c(C(C)C)nc3sc4ccccc4c(=O)c3c2=O)cc1 ?
XBP1 UPR activ: 0; CHOP inhibitor: 79*; B2AR ag: 32; VLA-4 inh: -3; CHOP UPR activ: 2
